Source: ChEMBL document CHEMBL5649168, “Discovery of a selective catalytic p300/CBP inhibitor that targets lineage-specific tumours” (Nature, 2017)

Tests used:
VCaP = experiment: Antiproliferative activity against human VCaP cells assessed as inhibition of cell viability incubated for 3 to 5 days by Celltiter-Glo luminescent assay; type: functional, cell-based
[1] = target: G protein-coupled receptor kinase 5 (Homo sapiens, UniProt P34947); experiment: Inhibition of GRK5 (unknown origin)
MDA-MB-231 = experiment: Antiproliferative activity against human MDA-MB-231 cells assessed as inhibition of cell viability incubated for 3 to 5 days by Celltiter-Glo luminescent assay; type: functional, cell-based
[2] = target: Mitogen-activated protein kinase kinase kinase 10 (Homo sapiens, UniProt Q02779); experiment: Inhibition of MAP3K10 (unknown origin)
[3] = target: Serine/threonine-protein kinase pim-1 (Homo sapiens, UniProt P11309); experiment: Inhibition of Pim1 (unknown origin)
CA46 = experiment: Antiproliferative activity against human CA46 cells assessed as inhibition of cell viability incubated for 3 to 5 days by Celltiter-Glo luminescent assay; type: functional, cell-based
[4] = Cmax in CB17 SCID mouse xenografted with LuCaP-77 CR cell at 200 mg/kg, ip administered for 7 days; type: ADME, organism-based; settings: in vivo, time 7 day
[5] = target: Dual specificity mitogen-activated protein kinase kinase 3 (Homo sapiens, UniProt P46734); experiment: Inhibition of MAP2K3 (unknown origin)
SU-DHL-8 = experiment: Antiproliferative activity against human SU-DHL-8 cells assessed as inhibition of cell viability incubated for 3 to 5 days by Celltiter-Glo luminescent assay; type: functional, cell-based
WM 266-4 = experiment: Antiproliferative activity against human WM266-4 cells assessed as inhibition of cell viability incubated for 3 to 5 days by Celltiter-Glo luminescent assay; type: functional, cell-based
U2932 = experiment: Antiproliferative activity against human U2932 cells assessed as inhibition of cell viability incubated for 3 to 5 days by Celltiter-Glo luminescent assay; type: functional, cell-based
[6] = target: Tyrosine-protein kinase JAK2 (Homo sapiens, UniProt O60674); experiment: Inhibition of JAK2 (unknown origin)
[7] = target: T1, CREB-binding protein/Histone acetyltransferase p300 (Homo sapiens, UniProt Q09472+Q92793); experiment: Inhibition of p300/CBP in human 22Rv1 cells assessed as reduction in H3K9Ac level incubated for 1 hr by Hoechst 33342 staining based high content microscopy analysis; type: cell-based
Outline: (§1)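 Cells received an 8-point half-log dilution series from 10 µM. They were then fixed in 10% formaldehyde (10 min, RT), permeabilised with 0.1% Triton X-100 and blocked with 1% BSA for 1 h. Primary antibodies were applied overnight at 4 °C, followed by Alexa488 anti-rabbit, Alexa555 anti-mouse and Hoechst 33342 for 1 h. Fifteen fields per well were imaged and average mean intensity taken. EC50 came from a sigmoidal fit.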

cells = settings: Homo sapiens, MINO
SK-MEL-2 = experiment: Antiproliferative activity against human SK-MEL-2 cells assessed as inhibition of cell viability incubated for 3 to 5 days by Celltiter-Glo luminescent assay; type: functional, cell-based
[8] = target: Serine/threonine-protein kinase 4 (Homo sapiens, UniProt Q13043); experiment: Inhibition of MST1 (unknown origin)
NU-DUL-1 = experiment: Antiproliferative activity against human NU-DUL-1 cells assessed as inhibition of cell viability incubated for 3 to 5 days by Celltiter-Glo luminescent assay; type: functional, cell-based
DU-145 = experiment: Antiproliferative activity against human DU-145 cells assessed as inhibition of cell viability incubated for 3 to 5 days by Celltiter-Glo luminescent assay; type: functional, cell-based
[9] = target: Tyrosine-protein kinase JAK3 (Homo sapiens, UniProt P52333); experiment: Inhibition of JAK3 (unknown origin)
Toledo = experiment: Antiproliferative activity against human Toledo cells assessed as inhibition of cell viability incubated for 3 to 5 days by Celltiter-Glo luminescent assay; type: functional, cell-based
HCC1187 = experiment: Antiproliferative activity against human HCC1187 cells assessed as inhibition of cell viability incubated for 3 to 5 days by Celltiter-Glo luminescent assay; type: functional, cell-based
[10] = target: High affinity nerve growth factor receptor (Homo sapiens, UniProt P04629); experiment: Inhibition of TrkA (unknown origin)
[11] = target: Tyrosine-protein kinase SYK (Homo sapiens, UniProt P43405); experiment: Inhibition of Syk (unknown origin)
SK-MEL-5 = experiment: Antiproliferative activity against human SK-MEL-5 cells assessed as inhibition of cell viability incubated for 3 to 5 days by Celltiter-Glo luminescent assay; type: functional, cell-based
COR-L47 = experiment: Antiproliferative activity against human COR-L47 cells assessed as inhibition of cell viability incubated for 3 to 5 days by Celltiter-Glo luminescent assay; type: functional, cell-based
DOHH-2 = experiment: Antiproliferative activity against human DOHH-2 cells assessed as inhibition of cell viability incubated for 3 to 5 days by Celltiter-Glo luminescent assay; type: functional, cell-based
Rec1 = experiment: Antiproliferative activity against human REC1 cells assessed as inhibition of cell viability incubated for 3 to 5 days by Celltiter-Glo luminescent assay; type: functional, cell-based
[12] = target: Mitogen-activated protein kinase kinase kinase kinase 4 (Homo sapiens, UniProt O95819); experiment: Inhibition of MAP4K4 (unknown origin)
[13] = target: Vascular endothelial growth factor receptor 1 (Homo sapiens, UniProt P17948); experiment: Inhibition of Flt1 (unknown origin)
DB = experiment: Antiproliferative activity against human DB cells assessed as inhibition of cell viability incubated for 3 to 5 days by Celltiter-Glo luminescent assay; type: functional, cell-based
MAO-B = MAO-B (Homo sapiens, UniProt P27338); experiment: Inhibition of human recombinant MAO-B at 10 uM by radioligand binding assay relative to control
NCI-H1930 = experiment: Antiproliferative activity against human NCI-H1930 cells assessed as inhibition of cell viability incubated for 3 to 5 days by Celltiter-Glo luminescent assay; type: functional, cell-based
GA-10 = experiment: Antiproliferative activity against human GA-10 cells assessed as inhibition of cell viability incubated for 3 to 5 days by Celltiter-Glo luminescent assay; type: functional, cell-based
[14] = target: Serine/threonine-protein kinase Sgk1 (Homo sapiens, UniProt O00141); experiment: Inhibition of SGK1 (unknown origin)
[15] = target: Cyclin-dependent kinase 11B (Homo sapiens, UniProt P21127); experiment: Inhibition of CDK11 (unknown origin)
[16] = Toxicity in CB17 SCID mouse xenografted with human LuCaP-77 CR cell assessed as body weight loss at 100 mg/kg, ip BID administered for 7 days relative to control; type: organism-based; settings: in vivo, 168 h, time 7 day
[17] = target: cAMP-dependent protein kinase (PKA) (Homo sapiens, UniProt P22694+P17612+P22612); experiment: Inhibition of PKA (unknown origin); type: protein assay
HL-60 = experiment: Antiproliferative activity against human HL-60 cells assessed as inhibition of cell viability incubated for 3 to 5 days by Celltiter-Glo luminescent assay; type: functional, cell-based
[18] = target: T1, CREB-binding protein/Histone acetyltransferase p300; experiment: Inhibition of p300/CBP in human 22Rv1 cells assessed as reduction in H3K18Ac level incubated for 3 hrs by Hoechst 33342 staining based high content microscopy analysis; type: cell-based; outline: as §1
Malme-3M = experiment: Antiproliferative activity against human Malme-3M cells assessed as inhibition of cell viability incubated for 3 to 5 days by Celltiter-Glo luminescent assay; type: functional, cell-based

T1 sequence (Q09472 whole entry, looked up): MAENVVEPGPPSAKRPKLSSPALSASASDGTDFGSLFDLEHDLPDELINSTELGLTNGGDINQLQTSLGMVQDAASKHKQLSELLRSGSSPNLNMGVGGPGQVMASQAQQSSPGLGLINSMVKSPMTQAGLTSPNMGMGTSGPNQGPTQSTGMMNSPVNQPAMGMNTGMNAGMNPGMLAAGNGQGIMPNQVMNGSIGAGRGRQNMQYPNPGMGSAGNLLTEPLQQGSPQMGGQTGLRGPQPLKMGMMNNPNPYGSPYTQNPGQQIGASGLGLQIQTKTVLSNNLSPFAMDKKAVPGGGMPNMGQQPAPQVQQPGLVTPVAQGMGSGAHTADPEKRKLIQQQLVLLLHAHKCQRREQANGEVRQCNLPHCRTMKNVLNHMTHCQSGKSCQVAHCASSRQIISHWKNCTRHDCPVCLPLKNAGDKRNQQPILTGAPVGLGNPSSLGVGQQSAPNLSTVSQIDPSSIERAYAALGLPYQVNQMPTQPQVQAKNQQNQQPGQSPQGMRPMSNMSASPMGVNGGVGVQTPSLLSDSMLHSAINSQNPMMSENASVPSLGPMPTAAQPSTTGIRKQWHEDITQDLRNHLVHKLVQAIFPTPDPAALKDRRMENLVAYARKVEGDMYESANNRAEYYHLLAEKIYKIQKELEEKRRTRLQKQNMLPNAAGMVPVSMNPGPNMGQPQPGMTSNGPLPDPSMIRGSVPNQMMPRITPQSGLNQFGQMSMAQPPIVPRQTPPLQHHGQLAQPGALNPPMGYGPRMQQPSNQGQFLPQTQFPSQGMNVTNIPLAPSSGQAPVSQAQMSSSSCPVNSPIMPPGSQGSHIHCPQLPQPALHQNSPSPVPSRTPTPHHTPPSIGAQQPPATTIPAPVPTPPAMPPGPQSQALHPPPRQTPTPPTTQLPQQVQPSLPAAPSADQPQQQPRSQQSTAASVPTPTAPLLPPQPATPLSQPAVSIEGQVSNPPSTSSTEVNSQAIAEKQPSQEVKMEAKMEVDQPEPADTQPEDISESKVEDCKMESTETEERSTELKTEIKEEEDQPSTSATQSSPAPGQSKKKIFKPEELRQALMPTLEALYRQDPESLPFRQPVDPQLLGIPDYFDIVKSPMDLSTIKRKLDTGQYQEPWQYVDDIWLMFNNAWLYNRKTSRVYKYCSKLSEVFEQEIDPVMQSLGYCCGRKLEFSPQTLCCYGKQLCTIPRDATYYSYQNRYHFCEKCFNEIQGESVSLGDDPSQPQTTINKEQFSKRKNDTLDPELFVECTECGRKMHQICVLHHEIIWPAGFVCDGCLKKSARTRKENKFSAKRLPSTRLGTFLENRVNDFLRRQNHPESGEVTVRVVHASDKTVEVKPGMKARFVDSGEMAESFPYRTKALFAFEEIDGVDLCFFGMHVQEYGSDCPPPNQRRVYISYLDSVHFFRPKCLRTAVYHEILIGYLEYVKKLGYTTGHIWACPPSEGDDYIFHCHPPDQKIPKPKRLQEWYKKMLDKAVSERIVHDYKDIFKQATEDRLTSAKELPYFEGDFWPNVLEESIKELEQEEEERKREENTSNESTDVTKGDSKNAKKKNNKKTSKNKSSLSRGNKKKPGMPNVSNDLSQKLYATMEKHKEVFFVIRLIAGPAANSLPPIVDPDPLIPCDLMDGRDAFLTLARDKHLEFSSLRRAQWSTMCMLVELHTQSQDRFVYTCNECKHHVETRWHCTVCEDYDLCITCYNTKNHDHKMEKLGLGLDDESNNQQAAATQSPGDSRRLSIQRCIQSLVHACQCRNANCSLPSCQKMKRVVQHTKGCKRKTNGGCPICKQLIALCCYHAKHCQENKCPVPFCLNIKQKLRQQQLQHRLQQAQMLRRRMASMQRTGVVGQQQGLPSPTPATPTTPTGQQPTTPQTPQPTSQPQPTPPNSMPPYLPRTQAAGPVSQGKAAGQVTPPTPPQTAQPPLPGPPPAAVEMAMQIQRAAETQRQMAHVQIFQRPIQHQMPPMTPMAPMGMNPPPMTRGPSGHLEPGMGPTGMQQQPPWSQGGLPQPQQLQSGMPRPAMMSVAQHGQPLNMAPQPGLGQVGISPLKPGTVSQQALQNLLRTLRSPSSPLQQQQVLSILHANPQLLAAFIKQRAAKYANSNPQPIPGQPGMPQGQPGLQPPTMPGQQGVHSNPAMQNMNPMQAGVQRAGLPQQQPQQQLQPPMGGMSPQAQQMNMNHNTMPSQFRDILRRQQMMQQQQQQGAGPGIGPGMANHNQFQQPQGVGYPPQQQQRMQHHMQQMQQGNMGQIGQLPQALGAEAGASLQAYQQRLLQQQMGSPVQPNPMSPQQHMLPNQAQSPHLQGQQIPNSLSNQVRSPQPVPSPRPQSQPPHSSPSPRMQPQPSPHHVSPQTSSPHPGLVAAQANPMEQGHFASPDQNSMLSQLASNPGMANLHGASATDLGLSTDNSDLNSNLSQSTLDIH
T1 sequence (Q92793 whole entry, looked up): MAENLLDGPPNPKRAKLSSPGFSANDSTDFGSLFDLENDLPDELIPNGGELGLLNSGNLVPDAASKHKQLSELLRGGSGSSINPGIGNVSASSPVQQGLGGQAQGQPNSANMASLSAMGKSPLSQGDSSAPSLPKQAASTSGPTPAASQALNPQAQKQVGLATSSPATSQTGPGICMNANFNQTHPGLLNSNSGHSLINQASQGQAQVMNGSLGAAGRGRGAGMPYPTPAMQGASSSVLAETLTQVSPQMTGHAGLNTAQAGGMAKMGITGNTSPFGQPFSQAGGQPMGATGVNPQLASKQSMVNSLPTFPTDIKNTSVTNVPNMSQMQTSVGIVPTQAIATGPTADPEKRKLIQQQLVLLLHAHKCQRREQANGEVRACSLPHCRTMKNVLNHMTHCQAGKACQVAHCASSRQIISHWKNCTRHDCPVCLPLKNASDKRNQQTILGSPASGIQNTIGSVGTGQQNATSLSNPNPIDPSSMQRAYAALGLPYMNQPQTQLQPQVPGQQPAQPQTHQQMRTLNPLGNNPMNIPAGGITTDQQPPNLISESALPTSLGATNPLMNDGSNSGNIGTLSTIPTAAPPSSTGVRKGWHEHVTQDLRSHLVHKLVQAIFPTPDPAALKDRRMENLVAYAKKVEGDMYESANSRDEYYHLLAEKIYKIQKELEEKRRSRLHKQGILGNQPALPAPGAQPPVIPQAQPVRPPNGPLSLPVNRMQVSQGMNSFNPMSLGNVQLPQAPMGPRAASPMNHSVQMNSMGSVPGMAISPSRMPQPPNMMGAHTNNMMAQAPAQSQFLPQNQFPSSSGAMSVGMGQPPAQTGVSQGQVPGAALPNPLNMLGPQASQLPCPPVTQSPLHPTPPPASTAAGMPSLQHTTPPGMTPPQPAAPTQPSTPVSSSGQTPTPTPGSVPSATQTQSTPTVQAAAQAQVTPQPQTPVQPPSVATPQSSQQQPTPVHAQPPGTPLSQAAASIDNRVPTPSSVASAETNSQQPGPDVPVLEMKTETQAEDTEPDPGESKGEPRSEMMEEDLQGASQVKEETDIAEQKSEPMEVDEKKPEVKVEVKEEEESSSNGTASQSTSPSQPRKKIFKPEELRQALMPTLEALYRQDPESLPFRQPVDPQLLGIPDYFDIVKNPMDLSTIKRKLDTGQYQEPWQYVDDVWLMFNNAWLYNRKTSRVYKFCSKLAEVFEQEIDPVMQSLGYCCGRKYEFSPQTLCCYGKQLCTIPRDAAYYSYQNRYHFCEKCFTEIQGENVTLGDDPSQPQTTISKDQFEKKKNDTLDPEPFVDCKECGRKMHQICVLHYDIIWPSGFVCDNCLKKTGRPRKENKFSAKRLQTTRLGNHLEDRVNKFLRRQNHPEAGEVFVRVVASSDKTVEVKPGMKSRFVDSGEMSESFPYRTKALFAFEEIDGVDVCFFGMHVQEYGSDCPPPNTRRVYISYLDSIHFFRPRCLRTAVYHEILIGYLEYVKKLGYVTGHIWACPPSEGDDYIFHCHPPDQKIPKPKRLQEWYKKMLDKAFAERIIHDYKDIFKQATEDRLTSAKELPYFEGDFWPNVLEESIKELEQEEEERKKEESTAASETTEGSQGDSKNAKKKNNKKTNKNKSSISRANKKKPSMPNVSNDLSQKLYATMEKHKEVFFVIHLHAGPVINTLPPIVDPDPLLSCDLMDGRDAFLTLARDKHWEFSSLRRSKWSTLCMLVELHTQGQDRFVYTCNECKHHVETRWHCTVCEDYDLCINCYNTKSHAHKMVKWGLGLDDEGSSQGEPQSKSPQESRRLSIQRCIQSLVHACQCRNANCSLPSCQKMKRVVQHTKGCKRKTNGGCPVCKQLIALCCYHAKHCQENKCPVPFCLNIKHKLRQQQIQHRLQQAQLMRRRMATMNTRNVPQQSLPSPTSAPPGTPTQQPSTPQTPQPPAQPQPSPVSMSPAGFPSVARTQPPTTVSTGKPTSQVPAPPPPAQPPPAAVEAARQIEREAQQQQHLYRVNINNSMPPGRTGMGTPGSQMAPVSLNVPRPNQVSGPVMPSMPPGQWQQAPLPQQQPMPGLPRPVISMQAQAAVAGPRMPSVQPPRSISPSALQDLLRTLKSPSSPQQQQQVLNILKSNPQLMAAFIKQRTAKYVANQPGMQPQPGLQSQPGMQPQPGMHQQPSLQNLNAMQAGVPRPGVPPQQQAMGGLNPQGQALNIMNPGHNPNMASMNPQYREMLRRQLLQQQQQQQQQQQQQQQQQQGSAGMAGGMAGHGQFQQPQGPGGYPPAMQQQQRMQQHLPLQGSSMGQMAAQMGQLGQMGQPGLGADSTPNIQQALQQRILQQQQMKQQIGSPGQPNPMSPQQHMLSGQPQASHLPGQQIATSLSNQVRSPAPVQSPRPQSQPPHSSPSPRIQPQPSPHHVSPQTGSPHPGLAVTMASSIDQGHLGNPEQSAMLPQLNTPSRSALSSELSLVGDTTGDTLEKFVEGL
Sequence of Serine/threonine-protein kinase pim-1 (P11309 whole entry): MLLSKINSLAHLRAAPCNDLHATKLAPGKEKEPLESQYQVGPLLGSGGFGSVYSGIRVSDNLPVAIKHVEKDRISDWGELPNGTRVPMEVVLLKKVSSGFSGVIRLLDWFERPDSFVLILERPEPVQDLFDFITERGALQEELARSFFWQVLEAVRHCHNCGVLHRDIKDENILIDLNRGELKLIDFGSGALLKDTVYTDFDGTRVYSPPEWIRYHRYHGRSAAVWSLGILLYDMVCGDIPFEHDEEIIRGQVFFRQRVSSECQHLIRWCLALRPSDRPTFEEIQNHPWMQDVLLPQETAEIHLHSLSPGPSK

CNC(=O)Nc1ccc2c(c1)CC[C@@]21OC(=O)N(CC(=O)N(Cc2ccc(F)cc2)[C@@H](C)C(F)(F)F)C1=O [A-485] showed an EC50 (VCaP) of 40 nM, an IC50 [1] of over 10000 nM and an EC50 (MDA-MB-231) of over 10000 nM. For the same compound, the IC50 [2] was over 10000 nM, the IC50 [3] was over 10000 nM and the EC50 (CA46) was 480 nM. It also gave a Cmax [4] of 242 µg/mL, an IC50 [5] of over 10000 nM and an EC50 (SU-DHL-8) of 540 nM. The EC50 (WM 266-4) was 1910 nM, the EC50 (U2932) was 2460 nM and the IC50 [6] was over 10000 nM. For the same compound, the INH [7] was over 10 µM, the EC50 (cells) was 530 nM and the EC50 (SK-MEL-2) was over 10000 nM. It also gave an IC50 [8] of over 10000 nM, an EC50 (NU-DUL-1) of 480 nM and an EC50 (DU-145) of over 10000 nM. The IC50 [9] was over 10000 nM, the EC50 (Toledo) was 490 nM and the EC50 (HCC1187) was over 10000 nM. The IC50 [10] was over 10000 nM, the IC50 [11] was over 10000 nM and the EC50 (SK-MEL-5) was 910 nM. The EC50 (COR-L47) was over 10000 nM, the EC50 (DOHH-2) was 750 nM and the EC50 (Rec1) was over 10000 nM. It also gave an IC50 [12] of over 10000 nM, an IC50 [13] of over 10000 nM and an EC50 (DB) of 770 nM. It also gave an inhibition at 10 µM (MAO-B) of -20%, an EC50 (NCI-H1930) of over 10000 nM and an EC50 (GA-10) of 1060 nM. It also gave an IC50 [14] of over 10000 nM, an IC50 [15] of over 10000 nM and an Activity [16] of 9%. The IC50 [17] was over 10000 nM, the EC50 (HL-60) was over 10000 nM and the INH [18] was 1.14 µM. The EC50 (Malme-3M) was 2690 nM.
